Measurements: ChEMBL document CHEMBL1139725, “Synthesis and SAR of novel hydantoin derivatives as selective androgen receptor modulators” (2006)
The source made the active and inactive calls. The rule behind the calls is not given here.

Columns and labels:
Rattus norvegicus [1] = experiment: Inhibition of prostate weight in Sprague-Dawley rat at 2 mg/day, po relative to control; assay type: functional, Prostate gland
Method in brief: (§1)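 Five-day antagonist assay in immature (about 50 g) castrated male Sprague–Dawley rats. Compound given po in 20% cyclodextrin once daily at 2 mg/day for 5 days, with testosterone propionate co-dosed sc in sesame oil at 0.1 mg/d ([…]). Read-out is % inhibition of testosterone-enhanced tissue weight, with vehicle control set to 100% and testosterone-alone control to 0%; n = 3/group.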

Rattus norvegicus [2] = experiment: Inhibition of seminal vesicle weight in Sprague-Dawley rat at 2 mg/day, po relative to control; assay type: functional; method in brief: as §1
Rattus norvegicus [3] = organism: Rattus norvegicus; experiment: Stimulation of prostate weight in Sprague-Dawley rat relative to testosterone; assay type: functional, organism-based; details: Prostate gland
Method in brief: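 Immature castrated male Sprague–Dawley rats (about 50 g) were dosed for five days. Prostate weight was expressed as percent stimulation: vehicle-treated controls were set to 0% and testosterone-alone controls to 100%. The testosterone propionate reference was given subcutaneously at the nape of the neck at 5 mg/kg in sesame oil.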

Rattus norvegicus [4] = organism: Rattus norvegicus; experiment: Stimulation of levator ani muscle weight in Sprague-Dawley rat relative to testosterone; assay type: functional
Method in brief: (§2)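 Agonist mode of a five-day modified Hershberger assay in immature (about 50 g) castrated male Sprague–Dawley rats. Activity is % stimulation of tissue weight, with vehicle-treated control set to 0% and testosterone-alone control to 100%.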

Rattus norvegicus [5] = experiment: Stimulation of prostate weight in Sprague-Dawley rat at 2 mg/day, po relative to testosterone; assay type: functional, Prostate gland; method in brief: as §2
Rattus norvegicus [6] = organism: Rattus norvegicus; experiment: Stimulation of levator ani muscle weight in Sprague-Dawley rat at 2 mg/day relative to testosterone; assay type: functional; method in brief: as §2
Rattus norvegicus [7] = organism: Rattus norvegicus; experiment: Stimulation of prostate weight in Sprague-Dawley rat at 3 mg/day relative to testosterone; assay type: functional, Prostate gland; method in brief: as §2
Rattus norvegicus [8] = experiment: Stimulation of levator ani muscle weight Sprague-Dawley rat at 5 mg/kg, sc; assay type: functional; details: route subcutaneous
Method in brief: (§3)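 Testosterone propionate injected sc at the nape of the neck at 5 mg/kg in sesame oil, in immature (about 50 g) castrated male Sprague–Dawley rats in a five-day modified Hershberger assay. Read-out is stimulation of tissue weight.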

Rattus norvegicus [9] = experiment: Stimulation of prostate weight in Sprague-Dawley rat at 5 mg/kg, sc; assay type: functional, Prostate gland; details: route subcutaneous; method in brief: as §3

Row | SMILES | Inhibition (Rattus norvegicus [1]) | Inhibition (Rattus norvegicus [2]) | Activity (Rattus norvegicus [4]) | Activity (Rattus norvegicus [5]) | further results
1 | C[C@@]12CCCN1C(=S)N(c1ccc(Cl)c(C(F)(F)F)c1)C2=O | 19% | <10% | inactive | – | Activity (Rattus norvegicus [3]): inactive
2 | CCOC(=O)C1=NN2C(=O)N(c3ccc([N+](=O)[O-])c(C(F)(F)F)c3)C(=O)C2(C)C1 (stereo unspecified) | 35% | – | – | <10% | Activity (Rattus norvegicus [6]): <10%
3 | C[C@@]12CC(C(F)(F)F)=NN1S(=O)(=O)N(c1ccc(C#N)c(C(F)(F)F)c1)C2=O | 28% | – | – | 41% | Activity (Rattus norvegicus [6]): 66%
4 | CC(O)(CS(=O)(=O)c1ccc(F)cc1)C(=O)Nc1ccc(C#N)c(C(F)(F)F)c1 (stereo unspecified) [BICALUTAMIDE] | 70% | 80% | inactive | – | Activity (Rattus norvegicus [3]): inactive
5 | CC12CC=NN1C(=O)N(c1ccc(C#N)c(C(F)(F)F)c1)C2=O (stereo unspecified) | 26% | – | – | <10% | Activity (Rattus norvegicus [6]): <10%
6 | C[C@@]12CCCN1C(=S)N(c1ccc(C#N)c(C(F)(F)F)c1)C2=O | 78% | 95% | inactive | – | Activity (Rattus norvegicus [3]): inactive
7 | CN1CC2(C)C(=O)N(c3ccc(Cl)c(C(F)(F)F)c3)C(=O)N2C1=O (stereo unspecified) | 77% | 85% | – | – | –
8 | CC12COC(=O)N1C(=O)N(c1ccc(C#N)c(C(F)(F)F)c1)C2=O (stereo unspecified) | 75% | 80% | – | – | –
9 | C[C@@]12CCCN1C(=O)N(c1ccc(Cl)c(C(F)(F)F)c1)C2=O | 32% | <10% | inactive | – | Activity (Rattus norvegicus [3]): inactive
10 | CC12CC(C(F)(F)F)=NN1C(=O)N(c1ccc([N+](=O)[O-])c(C(F)(F)F)c1)C2=O (stereo unspecified) | 39% | – | – | 51% | Activity (Rattus norvegicus [6]): 73%
11 | CC(=O)Nc1ccc(C2=NN3C(=O)N(c4ccc(C#N)c(C(F)(F)F)c4)C(=O)C3(C)C2)cc1 (stereo unspecified) | 25% | – | – | <10% | Activity (Rattus norvegicus [6]): 13%
12 | CCOC(=O)C1=NN2C(=O)N(c3ccc(C#N)c(C(F)(F)F)c3)C(=O)C2(C)C1 (stereo unspecified) | 16% | – | <10% | <10% | –
13 | CC12CNC(=O)N1C(=O)N(c1ccc(C#N)c(C(F)(F)F)c1)C2=O (stereo unspecified) | 79% | 86% | – | – | –
14 | CC12COC(=O)N1C(=O)N(c1ccc([N+](=O)[O-])c(C(F)(F)F)c1)C2=O (stereo unspecified) | 43% | 28% | – | – | –
15 | CCOC(=O)C1=NN2C(=O)C(=O)N(c3ccc(C#N)c(C(F)(F)F)c3)C(=O)C2(C)C1 (stereo unspecified) | 15% | – | – | <10% | Activity (Rattus norvegicus [6]): <10%
16 | C[C@@]12CC(C(F)(F)F)=NN1C(=O)C(=O)N(c1ccc(C#N)c(C(F)(F)F)c1)C2=O | 27% | – | – | 12% | Activity (Rattus norvegicus [6]): 21%
17 | C[C@@]12CCCN1C(=O)N(c1ccc(Cl)c(Cl)c1)C2=O | 11% | 16% | inactive | – | Activity (Rattus norvegicus [3]): inactive; Activity (Rattus norvegicus [5]; Prostate gland): inactive
18 | C[C@@]12CC(C(F)(F)F)=NN1C(=O)N(c1ccc(C#N)c(C(F)(F)F)c1)C2=O | 26% | – | 75% | – | Activity (Rattus norvegicus [7]): 11%
19 | CN1CC2(C)C(=O)N(c3ccc(C#N)c(C(F)(F)F)c3)C(=O)N2C1=O (stereo unspecified) | 87% | 85% | – | – | –
20 | CC12CNC(=O)N1C(=O)N(c1ccc([N+](=O)[O-])c(C(F)(F)F)c1)C2=O (stereo unspecified) | 32% | 15% | – | – | –
21 | C[C@@]12CC(C(F)(F)F)=NN1[S+]([O-])N(c1ccc(C#N)c(C(F)(F)F)c1)C2=O (stereo partly specified) | 41% | – | – | 58% | Activity (Rattus norvegicus [6]): 117%
22 | C[C@]12CC(C(F)(F)F)=NN1C(=O)N(c1ccc(C#N)c(C(F)(F)F)c1)C2=O | 21% | – | 42% | – | Activity (Rattus norvegicus [7]): 14%
23 | C[C@@]12CCCN1C(=O)N(c1ccc(C#N)c(C(F)(F)F)c1)C2=O | 69% | <10% | inactive | – | Activity (Rattus norvegicus [3]): inactive
24 | CC12COC(=O)N1C(=O)N(c1ccc(Cl)c(C(F)(F)F)c1)C2=O (stereo unspecified) | 55% | 51% | – | – | –
25 | CC12CNC(=O)N1C(=O)N(c1ccc(Cl)c(C(F)(F)F)c1)C2=O (stereo unspecified) | 33% | 19% | – | – | –
26 | C[C@@]12CCCN1C(=S)N(c1ccc(Cl)c(Cl)c1)C2=O | 17% | 27% | inactive | – | Activity (Rattus norvegicus [3]): inactive; Activity (Rattus norvegicus [5]; Prostate gland): inactive
27 | CCC(=O)O[C@H]1CC[C@H]2[C@@H]3CCC4=CC(=O)CC[C@]4(C)[C@H]3CC[C@]12C [TESTOSTERONE PROPIONATE] | – | – | – | – | Activity (Rattus norvegicus [8]): 100%; Activity (Rattus norvegicus [9]): 100%
